Each compound was assayed against Sodium/hydrogen exchanger (Oryctolagus cuniculus, UniProt P23791+P50482+P26432) (assay: Inhibition of 5-N-(ethyl isopropyl)-amiloride[EIPA]-sensitive Na+ uptake into acidified rabbit erythrocytes.).
Type: functional
Summary of the method: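 Rabbit blood (heparinized) red cells, washed, acidified in pH 6.2 KCl buffer with ouabain, 10 min 37 °C; internal pH clamped with 200 μM DIDS and 1 mM acetazolamide, 30 min 37 °C. Uptake 5 min at 37 °C in pH 8.0 buffer with 10 mM NaCl plus ²²Na tracer, 1% DMSO. Triplicates; counts with 10 μM EIPA subtracted; IC50 by nonlinear fit.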

Compound | IC50 [nM]
COc1cc(C)c(C(=O)N=C(N)N)cc1S(C)(=O)=O | 16
Cc1c(C(=O)N=C(N)N)cc(S(C)(=O)=O)c(Cl)c1Cl | 29
Cc1cc(N2CCCC2)c(S(C)(=O)=O)cc1C(=O)N=C(N)N | 11
CCCc1cc(C)c(C(=O)N=C(N)N)cc1S(C)(=O)=O | 5.7
Cc1cc(Sc2cccc(Cl)c2)c(S(C)(=O)=O)cc1C(=O)N=C(N)N | 37
Cc1cc(-c2ccco2)c(S(C)(=O)=O)cc1C(=O)N=C(N)N | 16
Cc1c(C(=O)N=C(N)N)cc(S(C)(=O)=O)c(Cl)c1C | 58
Cc1cc(-c2ccc(Cl)cc2Cl)c(S(C)(=O)=O)cc1C(=O)N=C(N)N | 42
Cc1cc(O)c(S(C)(=O)=O)cc1C(=O)N=C(N)N | 220
Cc1cc(N2CCC(N)CC2)c(S(C)(=O)=O)cc1C(=O)N=C(N)N | 9.8
Cc1cc(Oc2cncc(Cl)c2)c(S(C)(=O)=O)cc1C(=O)N=C(N)N | 14
CCc1cc(Oc2cccnc2)c(S(C)(=O)=O)cc1C(=O)N=C(N)N | 27
Cc1ccc(C(=O)N=C(N)N)cc1S(C)(=O)=O | 210
Cc1ccc(-c2ccc(C(=O)N=C(N)N)cc2S(C)(=O)=O)cc1 | 100
Cc1cc(Nc2ncccn2)c(S(C)(=O)=O)cc1C(=O)N=C(N)N | 8.3
Cc1cc(C2CCC2)c(S(C)(=O)=O)cc1C(=O)N=C(N)N | 8.2
CCCCCc1cc(C)c(C(=O)N=C(N)N)cc1S(C)(=O)=O | 27
Cc1cc(Oc2ccccc2Cl)c(S(C)(=O)=O)cc1C(=O)N=C(N)N | 14
CS(=O)(=O)c1cc(C(=O)N=C(N)N)ccc1C#N | 140
CCC(C)c1cc(C)c(C(=O)N=C(N)N)cc1S(C)(=O)=O (configuration not stated) | 8
CS(=O)(=O)c1cc(C(=O)N=C(N)N)c(N)cc1N1CCCC(O)C1 (configuration not stated) | 160
Cc1c(C(=O)N=C(N)N)cc(S(C)(=O)=O)cc1-n1cccc1 | 100

Compound | IC50 [nM]
CS(=O)(=O)c1cc(C(=O)N=C(N)N)c(Cl)cc1Oc1cccnc1 | 52
Cc1cc(-n2cnc3ccccc32)c(S(C)(=O)=O)cc1C(=O)N=C(N)N | 100
Cc1cc(Oc2ccc(Cl)cc2)c(S(C)(=O)=O)cc1C(=O)N=C(N)N | 13
Cc1cc(Sc2ccncc2)c(S(C)(=O)=O)cc1C(=O)N=C(N)N | 13
Cc1cn(-c2cc(C)c(C(=O)N=C(N)N)cc2S(C)(=O)=O)cn1 | 28
Cc1c(C(=O)N=C(N)N)ccc(Cl)c1S(C)(=O)=O | 130
CCc1cc(Cl)c(S(C)(=O)=O)cc1C(=O)N=C(N)N | 63
CS(=O)(=O)c1cc(C(=O)N=C(N)N)ccc1C1CCCCC1 | 340
CCc1cc(C)c(C(=O)N=C(N)N)cc1S(C)(=O)=O | 4.8
Cc1cc(Sc2ccccc2Cl)c(S(C)(=O)=O)cc1C(=O)N=C(N)N | 14
Cc1cc(-c2ccc(Cl)cc2)c(S(C)(=O)=O)cc1C(=O)N=C(N)N | 45
Cc1cc(Nc2ccccc2)c(S(C)(=O)=O)cc1C(=O)N=C(N)N | 21
CS(=O)(=O)c1cc(C(=O)N=C(N)N)c(F)cc1F | 630
Cc1cc(OCc2ccccc2)c(S(C)(=O)=O)cc1C(=O)N=C(N)N | 28
Cc1cc(-n2ccc(=O)cc2)c(S(C)(=O)=O)cc1C(=O)N=C(N)N | 75
CS(=O)(=O)c1cc(C(=O)N=C(N)N)ccc1-n1ccc(=O)cc1 | 710
CCOc1cc(C)c(C(=O)N=C(N)N)cc1S(C)(=O)=O | 19
Cc1ccc(S(C)(=O)=O)cc1C(=O)N=C(N)N | 150
Cc1cc(Cl)c(S(C)(=O)=O)cc1C(=O)N=C(N)N | 25
CSc1cc(C)c(C(=O)N=C(N)N)cc1S(C)(=O)=O | 6
Cc1cc(OC(C)C)c(S(C)(=O)=O)cc1C(=O)N=C(N)N | 19
Cc1cc(N2CCCCC2)c(S(C)(=O)=O)cc1C(=O)N=C(N)N | 21

Compound | IC50 [nM]
CCc1cc(OC)c(S(C)(=O)=O)cc1C(=O)N=C(N)N | 30
CS(=O)(=O)c1cc(C(=O)N=C(N)N)c(Cl)cc1Cl | 140
Cc1cc(Oc2cccnc2)c(S(C)(=O)=O)cc1C(=O)N=C(N)N | 8.8
Cc1c(C(=O)N=C(N)N)cc(S(C)(=O)=O)c(Cl)c1[N+](=O)[O-] | 44
CCSc1cc(C)c(C(=O)N=C(N)N)cc1S(C)(=O)=O | 5.9
Cc1cc(OC2CCCCC2)c(S(C)(=O)=O)cc1C(=O)N=C(N)N | 37
Cc1cc(-n2cccn2)c(S(C)(=O)=O)cc1C(=O)N=C(N)N | 25
COc1cc(Cl)c(C(=O)N=C(N)N)cc1S(C)(=O)=O | 40
CS(=O)(=O)c1cc(C(=O)N=C(N)N)c(Cl)cc1N1CCC(N)CC1 | 20
CS(=O)(=O)c1cc(C(=O)N=C(N)N)c(N)cc1N1CCCCC1 | 190
CS(=O)(=O)c1cc(C(=O)N=C(N)N)ccc1Oc1cccnc1 | 76
CS(=O)(=O)c1cc(C(=O)N=C(N)N)ccc1N1CCCC(O)C1 (configuration not stated) | 65
Cc1cc(OC(C)(C)C)c(S(C)(=O)=O)cc1C(=O)N=C(N)N | 9.4
COc1ccc(C(=O)N=C(N)N)cc1S(C)(=O)=O | 270
Cc1cc(N2CCCC(O)C2)c(S(C)(=O)=O)cc1C(=O)N=C(N)N (configuration not stated) | 30
Cc1cc(Sc2ccc(Cl)cc2)c(S(C)(=O)=O)cc1C(=O)N=C(N)N | 19
Cc1cc(-c2cc(C(F)(F)F)cc(C(F)(F)F)c2)c(S(C)(=O)=O)cc1C(=O)N=C(N)N | 2800
Cc1ccc(-c2cc(C)c(C(=O)N=C(N)N)cc2S(C)(=O)=O)cc1 | 25
CS(=O)(=O)c1cc(C(=O)N=C(N)N)ccc1N1CCCCC1 | 130
Cc1c(C(=O)N=C(N)N)ccc(Oc2cccnc2)c1S(C)(=O)=O | 2200
CS(=O)(=O)c1cc(C(=O)N=C(N)N)c(N)cc1Cl | 130
Cc1cc(Oc2cccc(Cl)c2)c(S(C)(=O)=O)cc1C(=O)N=C(N)N | 21

Compound | IC50 [nM]
Cc1cc(Br)c(S(C)(=O)=O)cc1C(=O)N=C(N)N | 12
CCc1cc(-n2ccc(=O)cc2)c(S(C)(=O)=O)cc1C(=O)N=C(N)N | 930
Cc1cc(Nc2ccccn2)c(S(C)(=O)=O)cc1C(=O)N=C(N)N | 9.2
CS(=O)(=O)c1cc(C(=O)N=C(N)N)ccc1Br | 180
CS(=O)(=O)c1cc(C(=O)N=C(N)N)ccc1Cl | 380
Cc1cc(SC(C)(C)C)c(S(C)(=O)=O)cc1C(=O)N=C(N)N | 22
COc1cc(N2CCC(N)CC2)c(S(C)(=O)=O)cc1C(=O)N=C(N)N | 73
Cc1cc(-n2ccnc2C)c(S(C)(=O)=O)cc1C(=O)N=C(N)N | 29
CS(=O)(=O)c1cc(C(=O)N=C(N)N)c(Cl)cc1-n1ccnc1 | 130
Cc1c(C(=O)N=C(N)N)cc(S(C)(=O)=O)c(-n2ccnc2)c1C | 290
Cc1cc(-c2cc(Cl)cc(Cl)c2)c(S(C)(=O)=O)cc1C(=O)N=C(N)N | 130
Cc1cc(-c2ccc(F)cc2)c(S(C)(=O)=O)cc1C(=O)N=C(N)N | 36
Cc1cc(Nc2cccc(Cl)c2)c(S(C)(=O)=O)cc1C(=O)N=C(N)N | 33
Cc1c(C(=O)N=C(N)N)cc(S(C)(=O)=O)c(Oc2cccnc2)c1C | 23
CCc1cc(N2CCC(O)CC2)c(S(C)(=O)=O)cc1C(=O)N=C(N)N | 41
CS(=O)(=O)c1cc(C(=O)N=C(N)N)c(Cl)cc1Nc1ncccn1 | 49
CS(=O)(=O)c1cc(C(=O)N=C(N)N)c(N2CCCCC2)cc1N1CCCCC1 | 1000
Cc1cc(C#N)c(S(C)(=O)=O)cc1C(=O)N=C(N)N | 70
Cc1cc(C(F)(F)F)c(S(C)(=O)=O)cc1C(=O)N=C(N)N | 37
CCN(CC)Cc1cc(Br)c(S(C)(=O)=O)cc1C(=O)N=C(N)N | 9500
Cc1cc(N)c(S(C)(=O)=O)cc1C(=O)N=C(N)N | 16
CCc1cc(N2CCCCC2)c(S(C)(=O)=O)cc1C(=O)N=C(N)N | 25

Compound | IC50 [nM]
Cc1c(C(=O)N=C(N)N)cc(S(C)(=O)=O)c(C)c1C | 55
Cc1cc(Oc2ccccc2)c(S(C)(=O)=O)cc1C(=O)N=C(N)N | 10
CS(=O)(=O)c1cc(C(=O)N=C(N)N)ccc1N1CCC(N)CC1 | 160
CS(=O)(=O)c1cc(C(=O)N=C(N)N)ccc1Oc1cncc(Cl)c1 | 75
Cc1cc(F)c(S(C)(=O)=O)cc1C(=O)N=C(N)N | 44
Cc1cc(Br)c(C(=O)N=C(N)N)cc1S(C)(=O)=O | 70
Cc1cc(-c2ccccc2)c(S(C)(=O)=O)cc1C(=O)N=C(N)N | 19
CS(=O)(=O)c1cc(C(=O)N=C(N)N)ccc1-n1ccnc1 | 150
Cc1cc(C2CCCCC2)c(S(C)(=O)=O)cc1C(=O)N=C(N)N | 22
Cc1cc(OC2CCCC2)c(S(C)(=O)=O)cc1C(=O)N=C(N)N | 27
Cc1cc(C)c(S(C)(=O)=O)cc1C(=O)N=C(N)N | 11
Cc1c(C(=O)N=C(N)N)cc(S(C)(=O)=O)c(C#N)c1C | 370
CCc1cc(Br)c(S(C)(=O)=O)cc1C(=O)N=C(N)N | 41
Cc1cc(Sc2ccccc2)c(S(C)(=O)=O)cc1C(=O)N=C(N)N | 14
Cc1cc(SC(C)C)c(S(C)(=O)=O)cc1C(=O)N=C(N)N | 12
Cc1cc(C(C)C)c(S(C)(=O)=O)cc1C(=O)N=C(N)N | 2
Cc1cc(N2CCN(c3ncccn3)CC2)c(S(C)(=O)=O)cc1C(=O)N=C(N)N | 27
CS(=O)(=O)c1cc(C(=O)N=C(N)N)c(Cl)cc1N1CCCC(O)C1 (configuration not stated) | 60
Cc1cc(-n2ccnc2)c(S(C)(=O)=O)cc1C(=O)N=C(N)N | 23

Reference: ChEMBL document CHEMBL1130075, “(2-Methyl-5-(methylsulfonyl)benzoyl)guanidine Na+/H+ antiporter inhibitors” (J Med Chem, 1997)
